Measured values reported in ChEMBL document CHEMBL4196135, “Helvolic Acid Derivatives with Antibacterial Activities against Streptococcus agalactiae from the Marine-Derived Fungus Aspergillus fumigatus HNMF0047” (2018).
≈ marks a conversion by molar mass, not a printed value. Calls of active or inactive are those of the source. No cut-off for these calls is given here.

Experiments:
Streptococcus agalactiae = assay: Antimicrobial activity against Streptococcus agalactiae after 24 hrs by two-fold dilution method; assay type: functional
Summary of the method: (§1)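 Two-fold serial dilution assay reporting MIC in μg/mL, run alongside Staphylococcus aureus, Escherichia coli, Bacillus subtilis and Streptococcus agalactiae. Tobramycin served as positive control.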

Staphylococcus aureus = assay: Antimicrobial activity against Staphylococcus aureus after 24 hrs by two-fold dilution method; assay type: functional; summary of the method: as §1
Escherichia coli = assay: Antimicrobial activity against Escherichia coli at 128 ug/ml after 24 hrs by two-fold dilution method; assay type: functional, organism-based
Bacillus subtilis = assay: Antimicrobial activity against Bacillus subtilis at 128 ug/ml after 24 hrs by two-fold dilution method; assay type: functional, organism-based

| MIC (Streptococcus agalactiae) [mg/L] | MIC (Staphylococcus aureus) [mg/L] | SMILES | Activity (Escherichia coli) | Activity (Bacillus subtilis) |
| --- | --- | --- | --- | --- |
| 16 (≈ 27.5 µM) | 16 (≈ 27.5 µM) | CCC(=O)O[C@H]1C[C@@]2(C)[C@@H](CC[C@H]3[C@@]4(C)C=CC(=O)[C@@H](C)[C@@H]4[C@H](OC(C)=O)C(=O)[C@@]32C)/C1=C(\CCC=C(C)C)C(=O)O | inactive | inactive |
| 64 (≈ 109 µM) | > 128 | CC(=O)O[C@H]1C[C@@]2(C)[C@@H](CC[C@H]3[C@@]4(C)C=CC(=O)[C@@H](C)[C@@H]4[C@H](OC(C)=O)C(=O)[C@@]32C)/C1=C1\CC[C@@H](C(C)(C)O)OC1=O | inactive | inactive |
| > 128 | > 128 | CC(=O)O[C@H]1C[C@@]2(C)[C@@H](CC[C@H]3[C@@]4(C)C=CC(=O)[C@@H](C)[C@@H]4[C@H](OC(C)=O)C(=O)[C@@]32C)/C1=C1\CC[C@H](C(C)(C)O)OC1=O | inactive | inactive |
| > 128 | > 128 | CC(=O)O[C@@H]1C(=O)[C@@]2(C)[C@@H](CC[C@H]3C4=C(CCC=C(C)C)C(=O)O[C@H]4C[C@@]32C)[C@@]2(C)CCC(=O)[C@@H](C)[C@H]12 | inactive | inactive |
| > 128 | > 128 | CC(C)=CCCC1=C2[C@H](C[C@@]3(C)[C@H]2CC[C@H]2[C@@]4(C)C=CC(=O)[C@@H](C)[C@@H]4[C@H](O)C(=O)[C@@]23C)OC1=O | inactive | inactive |
| 8 (≈ 14.1 µM) | 16 (≈ 28.1 µM) | CC(=O)O[C@H]1C[C@@]2(C)[C@@H](CC[C@H]3[C@@]4(C)C=CC(=O)[C@@H](C)[C@@H]4[C@H](OC(C)=O)C(=O)[C@@]32C)/C1=C(\CCC=C(C)C)C(=O)O [HELVOLIC ACID] | inactive | inactive |
| > 128 | > 128 | CCC(=O)O[C@@H]1C(=O)[C@@]2(C)[C@@H](CC[C@H]3C4=C(CCC=C(C)C)C(=O)O[C@H]4C[C@@]32C)[C@@]2(C)C=CC(=O)[C@@H](C)[C@H]12 | inactive | inactive |
| > 128 | > 128 | CC(C)=CCCC1=C2[C@H](C[C@@]3(C)[C@H]2CC[C@H]2[C@@]4(C)CCC(=O)[C@@H](C)[C@@H]4[C@H](O)C(=O)[C@@]23C)OC1=O | inactive | inactive |
| > 128 | > 128 | CC(=O)O[C@@H]1C(=O)[C@@]2(C)[C@@H](CC[C@H]3C4=C(CCC=C(C)C)C(=O)O[C@H]4C[C@@]32C)[C@@]2(C)C=CC(=O)[C@@H](C)[C@H]12 | inactive | inactive |
| 2 (≈ 3.43 µM) | 8 (≈ 13.7 µM) | CCC(=O)O[C@@H]1C(=O)[C@@]2(C)[C@@H](CC[C@H]3/C(=C(\CCC=C(C)C)C(=O)O)[C@@H](OC(C)=O)C[C@@]32C)[C@@]2(C)C=CC(=O)[C@@H](C)[C@H]12 | inactive | inactive |

| SMILES | MIC (Streptococcus agalactiae) [mg/L] | MIC (Staphylococcus aureus) [mg/L] | Activity (Escherichia coli) | Activity (Bacillus subtilis) |
| --- | --- | --- | --- | --- |
| NC[C@H]1O[C@H](O[C@H]2[C@H](O)[C@@H](O[C@H]3O[C@H](CO)[C@@H](O)[C@H](N)[C@H]3O)[C@H](N)C[C@@H]2N)[C@H](N)C[C@@H]1O [TOBRAMYCIN] | 32 (≈ 68.4 µM) | 1 (≈ 2.14 µM) |  |  |
